Where two headings read alike, the source gives them in different places.

Consider 3 compounds from PMC7029794 (Cancer chemotherapy and pharmacology, 2019).

The conditions of data set [1]: adults at the recommended dose; cited from earlier work.
The conditions of data set [2]: in vivo, po, 30 mg/kg, cited from earlier work.
The conditions of data set [3]: CF1 mice, 5 minutes after injection, cited from earlier work.
For the next data set, the system named is CDK-cyclin D1. The following applies: read-out: IC50 for CDK-cyclin D1; no reference given; cited from earlier work.
Data set [4] can be described thus: Cerebral microdialysis study in mice bearing SJ-DIPGx7. It counts as in vivo, CD1 nude mice. The note with it: glioma mice, 100 mg/kg oral. The essentials: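 Female CD1 nude mice with cortical allografts of 1·10^6 SJ-DIPGx7 cells (n=16); a guide cannula was implanted stereotactically into the cortex. After a single oral 100 mg/kg dose, tumor ECF was microdialysed with Ringer's after at least 1 h probe equilibration, and plasma was sampled at 0.08, 1.5 and 7 h (some at 24 h). ECF values were corrected by per-probe in vitro recovery. Data were fitted in NONMEM with plasma parameters and V3 fixed.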

Data set [5] in a line: Cerebral microdialysis study in non-tumor bearing mice. It counts as in vivo, CD1 nude mice. The note with it: 100 mg/kg oral. The method, boiled down: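 After a single oral 100 mg/kg dose, brain ECF was microdialysed with Ringer's after at least 1 h probe equilibration. Plasma was sampled at 0.08, 1.5 and 7 h (some at 24 h). ECF was corrected by in vitro probe recovery at 1 μg/mL, 37°C, 0.5 μL/min. A one-compartment plus ECF compartment model was fitted in NONMEM with plasma parameters fixed.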

Data set [6] is classed as in vivo, CD1 nude mice. The method, boiled down: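 Female CD1 nude mice (n=9) bearing cortical SJ-DIPGx7 allografts received a single oral 100 mg/kg dose (10 mg/ml in 0.5% methyl cellulose). Sampling used a population design with multiple samples per mouse up to 24 h: retro-orbital bleeds and terminal cardiac puncture, into heparin. Plasma was assayed by LC-MS/MS. A one-compartment model with an oral dosing compartment was fitted by nonlinear mixed-effects modelling (NONMEM).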

The conditions of data set [7]: cited from earlier work.
Data set [8] is described as follows: Ribociclib protein binding in mouse plasma. The following applies: CD1, mouse. It counts as in vitro ADME. The essentials:
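The test compound was spiked into CD1 mouse plasma (sodium heparin) at final 500, 1000, 2500 and 5000 ng/ml. Spiked plasma was ultrafiltered through a 10 kDa cut-off device by centrifugation for 30 min at 3600 rpm, 37°C, and the filtrate was stored at −80°C. Fraction unbound was calculated as the filtrate concentration divided by the total plasma concentration.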

Setting [9] is: Full-plasma PK study, glioma mice, 100 mg/kg oral.

Regarding `CCN1CCN(Cc2ccc(Nc3ncc(F)c(-c4cc(F)c5nc(C)n(C(C)C)c5c4)n3)nc2)CC1` [abemaciclib], in [1], the “plasma AUC” value was 5520 ng·h/mL. In addition, in data set [2] (24 h), the “Kp,brain” value is listed as 0.21 ± 0.04 and the “Kp,uu” value is 0.03 ± 0.01. In data set [2], the “plasma AUC” value was 69,300 ng/ml*hr.

For the compound `CC(=O)c1c(C)c2cnc(Nc3ccc(N4CCNCC4)cn3)nc2n(C2CCCC2)c1=O` [palbociclib], the “Kp,uu” value in data set [3] is 0.01 ± 0.003. Also, the “Kp,brain” value in data set [3] (dose 0.5 μmole/kg) is listed as 0.13 ± 0.04.

For `CN(C)C(=O)c1cc2cnc(Nc3ccc(N4CCNCC4)cn3)nc2n1C1CCCC1` [ribociclib, Ribociclib], in the data set on CDK-cyclin D1, the IC50 is 0.01 µM. Also, the AUC(0-t) in data set [4] (CD1 nude, mouse, tumor ECF, po, 100 mg/kg, Brain/tumor ECF AUC0–24h, n=16, tumor ECF) amounted to 433 ± 451 ng·h/mL. In data set [4], the “θCL23 Influx clearance from plasma to ECF compartment, Estimate (%RSE)” value is 0.000000838 (24) L/hr/kg and the “θCL32 Efflux clearance from ECF to plasma compartment, Estimate (%RSE)” value is recorded as 0.0000808 (11.5) L/hr/kg. Besides, in data set [5], the “θCL23 Influx clearance from plasma to ECF compartment, Estimate (%RSE)” value was 0.124 (26.8) L/hr/kg and the “θCL32 Efflux clearance from ECF to plasma compartment, Estimate (%RSE)” value was 7.78 (8.81) L/hr/kg. Further, the AUC(0-t) in [5] (CD1 nude, mouse, brain ECF, po, 100 mg/kg, Brain/tumor ECF AUC0–24h, n=12, brain ECF) turned out to be 736 ± 610 ng·h/mL. In addition, the half-life in data set [6] (CD1 nude, mouse, plasma, po, 100 mg/kg) is 4.67 ± 0.64 h. Besides, in data set [6] (setting [9]), the “θCL Clearance, Estimate (%RSE)” value was 2.78 (1.8) L/hr/kg; the “θKa First-order absorption constant, Estimate (%RSE)” value is on record as 2.75 (5.26) 1/hr; the “θVc Volume of central compartment, Estimate (%RSE)” value is recorded as 18.6 (3.87) L/kg. For the same compound, in [7] (assumed value for phase I comparison), the fraction unbound is recorded as 0.30. Further, the “unbound AUC” value in data set [7] (phase I study, assuming a fraction unbound of 0.30) was ~ 6000 ng/ml*hr. In addition, the free fraction (fraction unbound) at 30 min in data set [8] was 0.23.

One may read the IC50 as the concentration that inhibits the measured activity by half. A word on the AUC(0-t): it is the area under the concentration-time curve up to a stated or last time point. Read a low AUC(0-t) as less exposure. A word on the half-life: it is how long it takes for the measured level to halve. Read a high half-life as slow decline. A word on the fraction unbound: it is the share of the substance not bound to proteins or other matrix.
